Assay outcomes: PubChem, several laboratories
Sampled rows, rich in hits. Any-hit rate of the full collection: about 3.1%.
PAFAH2 inh – PAFAH2 (human) inhibition. inhibition, % at 3.39 µM. actives 0.99% (n = 340,000). recombinant PAFAH2, FP-rhodamine activity probe, fluorescence polarization. Q99487. AID 492956;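 active = inhibition above the mean over all tested compounds plus 3 SD, cut at about 30% in these data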;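 note: inhibitors block probe labeling of enzyme so polarization drops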
Apaf-1 inh – human Apaf-1 inhibition; O14727; reconstituted apoptosome caspase-3 activity, DEVD-Rh110 fluorescence; inhibition, % at 20 µM; actives 0.71% (n = 330,000); active = inhibition of at least 40% at 20 µM
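System – cell-free apoptosome with Apaf-1, procaspase-3 and caspase-9 · Buffer or medium – pH 7.5 Hepes buffer with CHAPS, BSA, DTT · Also added – cytochrome c with DEVD-Rh110 · Times – 30 min compound preincubation, 50 min activation, room temperature · Technique – Rh110 fluorescence intensity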
pPAFAH inh – pPAFAH (human) enzyme inhibition | Q13093 | inhibition, % at 3.39 µM | actives 1.5% (n = 330,000) | recombinant pPAFAH, FP-rhodamine probe fluorescence polarization;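 active = inhibition above the mean inhibition across the screen plus 3 SD, cut at about 25% in these data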;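 note: inhibitors block binding of the rhodamine activity-based probe so polarization drops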
Target sequence (Q13093 whole entry, looked up): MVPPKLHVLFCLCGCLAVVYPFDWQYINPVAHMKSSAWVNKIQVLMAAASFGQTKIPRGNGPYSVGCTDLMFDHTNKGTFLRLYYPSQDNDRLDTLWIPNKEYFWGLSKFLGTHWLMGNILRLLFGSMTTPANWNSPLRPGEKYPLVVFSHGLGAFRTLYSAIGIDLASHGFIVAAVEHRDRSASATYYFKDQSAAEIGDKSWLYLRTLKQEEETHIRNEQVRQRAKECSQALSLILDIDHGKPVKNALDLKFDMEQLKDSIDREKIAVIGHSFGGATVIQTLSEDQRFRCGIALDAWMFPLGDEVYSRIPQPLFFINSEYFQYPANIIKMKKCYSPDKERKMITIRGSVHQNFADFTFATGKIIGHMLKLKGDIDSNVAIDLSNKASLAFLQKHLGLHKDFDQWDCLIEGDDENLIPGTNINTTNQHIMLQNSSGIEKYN
PAFAH1B2 FP inh – inhibitors of human PAFAH1B2; recombinant PAFAH1B2, FP-rhodamine activity probe, fluorescence polarization; P68402; AID 492953; inhibition, % at 3.39 µM; actives 1.2% (n = 340,000);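 active = inhibition above the mean of all tested compounds plus 3 SD, cut at about 24% in these data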
PAFAH1B3 inh – PAFAH1B3 (human) inhibition; Q15102; recombinant PAFAH1B3, FP-rhodamine probe, fluorescence polarization; inhibition, % at 3.39 µM; actives 0.28% (n = 340,000);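 active = inhibition above the screen-wide average of all tested compounds plus 3 SD, cut at about 25% in these data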
Target sequence (Q15102 whole entry, looked up): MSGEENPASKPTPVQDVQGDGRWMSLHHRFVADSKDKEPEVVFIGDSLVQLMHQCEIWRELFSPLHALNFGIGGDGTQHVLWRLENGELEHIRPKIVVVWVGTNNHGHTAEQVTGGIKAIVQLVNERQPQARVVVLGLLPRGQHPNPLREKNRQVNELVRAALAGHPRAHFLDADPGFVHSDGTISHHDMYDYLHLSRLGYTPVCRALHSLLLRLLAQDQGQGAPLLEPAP
Of the large screens only hits and unclear results are named; the others gave an inactive call.

O=C(NC(=S)Nc1cc([N+](=O)[O-])ccc1O)C1CC1	none
CC(C)(C)C(=O)CN1C2=NCCCN2c2ccccc21	none
CCOC(=O)C/C(C)=N\Nc1nc(-c2ccccc2)cs1	pPAFAH inh 26
Cc1nc2c(=O)[nH]c(=S)[nH]c2[nH]c1=O	PAFAH2 inh 45, PAFAH1B3 inh 27 (no result: Apaf-1 inh, pPAFAH inh)
Cc1ccc(CNC(=O)C2CCN(S(=O)(=O)c3ccc4c(c3)CC(C)N4C(=O)C3CCC3)CC2)o1 (configuration not stated)	none
CN(CCc1cnn(C)c1)Cc1cn[nH]c1-c1ccc(-c2ccccc2)cc1	none
CCn1c(CSc2ncn[nH]2)nc2cc(C(=O)O)ccc21	none
CCN(Cc1ccccc1)C(=O)c1cc2cc(OC)c(OC)cc2[nH]1	pPAFAH inh 32.9
O=C1CCC(C(=O)N2CCCC(Nc3ccc(F)cc3)C2)=NN1 (configuration not stated)	none
CCCCNc1c(-c2cccc(-c3ccc(OC)cc3)c2)nc2ccc(C)cn12	pPAFAH inh 25.4
COc1ccc(NC(=O)CSc2nc3[nH]ncc3c(=O)[nH]2)c(OC)c1	none
O=C1C(=O)c2ccccc2C(O)=C1CCCCl	Apaf-1 inh 82.6
Cn1cccc1C(=O)OCC(=O)Nc1cc(C(C)(C)C)nn1-c1ccccc1	pPAFAH inh 29
CC(=O)Nc1ccc(NS(=O)(=O)c2cccc3nonc23)cc1	none
Cc1cccc(NC(=O)C2Cc3ccccc3O/C2=N\O)c1 (configuration not stated)	none (no result: pPAFAH inh)
Cn1c(N)c(C(=O)COC(=O)c2ccnc3ccccc23)c(=O)n(C)c1=O	none
O=C(COC(=O)C12CC3CC(CC(Br)(C3)C1)C2)Nc1cccnc1Cl	PAFAH1B2 FP inh 32
COCCN(Cc1ccccc1)C(=O)c1cccc(S(=O)(=O)N2CCN(c3ccc(F)cc3)CC2)c1	none
CC(C)C(CCNCc1ccccn1)c1ccc(Cl)cc1 (configuration not stated)	PAFAH2 inh 45, PAFAH1B2 FP inh 45, PAFAH1B3 inh 35
O=C(CSc1ccc(-c2ccco2)nn1)c1ccccc1	pPAFAH inh 34
CC(=O)NC(CC(=O)N(Cc1ccccc1)c1cccc(C)c1)c1ccccc1 (configuration not stated)	none
CCc1ccc(S(=O)(=O)NCc2csc(-c3ccccc3)n2)s1	none
COc1ccccc1-c1ccc(/C=C2\C=CC(=O)O2)o1	pPAFAH inh 26 (no result: PAFAH2 inh, PAFAH1B2 FP inh, PAFAH1B3 inh)
Cc1ccc(S(=O)(=O)NC(CC(C)C)C(=O)Nc2ccncc2)cc1 (configuration not stated)	PAFAH1B2 FP inh 25
CC(C)(C)OC(=O)NCCCC[C@H](NC(=O)c1[nH]cnc1C(=O)Nc1ccccc1)C(=O)OC(C)(C)C	none
COC(=O)c1cccc(NS(=O)(=O)c2ccc(OC)c(C(=O)N3CCOCC3)c2)c1C	none
Cc1cc(C)n(-c2ccc(NC(=O)C3CCCCN3Cc3cccc4c3OCO4)cc2)n1 (configuration not stated)	none (no result: pPAFAH inh)
Cc1[nH]c2c(C)cccc2c1CCNC(=O)c1ccc2c(c1[N+](=O)[O-])C(=O)c1ccccc1C2=O	PAFAH1B3 inh 40
CCOC(=O)Cc1csc(NC(=O)CSc2nc(=O)[nH]c3c2CCC3)n1	none
CSc1nc(NCCOCCO)c2sc3nc(-c4ccco4)c4c(c3c2n1)CCC4	pPAFAH inh 29
O=C(O)CN1C(=O)/C(=C\c2cccc(OCc3ccccc3F)c2)SC1=S	none
O=c1ccc2[n+]([O-])c3ccc(O)cc3oc-2c1	PAFAH2 inh 154.8, PAFAH1B2 FP inh 136.3, PAFAH1B3 inh 149.5 (no result: Apaf-1 inh, pPAFAH inh)
COc1ccc(-n2cnc3cc(NS(=O)(=O)c4ccc(C)cc4)ccc32)cc1	none
O=C(NCc1cccs1)C1CC(=O)N(Cc2ccccc2)C1 (configuration not stated)	none
O=S(=O)(Nc1ncnc2sc3c(c12)CCC3)c1cc(F)ccc1F	pPAFAH inh 30
CC(C)(C)N(Cc1ccccc1)C(=O)COC(=O)C1=NN(c2ccccc2)C(=O)CC1	none (no result: pPAFAH inh)
C=C1C(=O)[C@@]23[C@H](O)C[C@@H]4C(C)(C)CC[C@H](O)[C@]4(C)[C@@H]2C[C@H](O)[C@@H]1[C@H]3O	PAFAH1B2 FP inh 81
CCN(CC)S(=O)(=O)c1ccc(C(=O)NNC(=O)C2CCN(S(=O)(=O)c3ccc(Cl)cc3)CC2)cc1	PAFAH1B2 FP inh 36
COc1ccc(NC(=O)[C@@H]2[C@@H]3C(=O)N(C4CCCCC4)C(=O)[C@@H]3C3c4ccccc4C=CN32)cc1 (some centres not stated)	Apaf-1 inh 51.0
CCCCCc1cc(=O)oc2c(C(CCN3CCCC(C)C3)c3ccc4c(c3)OCO4)c(OC)cc(OC)c12 (configuration not stated)	Apaf-1 inh 66
O=C(Nc1c(C(=O)O)[nH]c2ccccc12)NC1CCCCC1	PAFAH2 inh 44.8, PAFAH1B2 FP inh 27.2
CN1CCN(C2=C(NS(=O)(=O)c3cccs3)C(=O)c3ccccc3C2=O)CC1	none
Cc1ccc(C(=O)c2cncc(Br)c2)cc1	none
c1ccc(-c2nc3ccccc3c3nncn23)cc1	none
CCCCc1ccc(C2C3=C(CC(C)(C)CC3=O)NC3=C2C(=O)c2ccccc23)cc1 (configuration not stated)	pPAFAH inh 27
O=C1c2ccccc2-c2c1nc1c([n+]2[O-])CCCC1	Apaf-1 inh 41.6
CN(CCOc1ccc(Cl)cc1)C(=O)c1cc(-c2ccco2)nc2ccccc12	pPAFAH inh 26
O=C(O)c1cc(N2N=C(C(F)(F)F)/C(=C/C=C/c3ccco3)C2=O)ccc1Cl	PAFAH2 inh 59, PAFAH1B2 FP inh 32, PAFAH1B3 inh 37 (no result: Apaf-1 inh, pPAFAH inh)
Cc1cccc(Nc2nnc(SCC(=O)Nc3ccc(C(=O)O)cc3)s2)c1	none
O=C(COc1ccc(S(=O)(=O)NC2CCCCC2)cc1)NCCC1=CCCCC1	pPAFAH inh 28
O=C(O)COc1ccccc1/C=N/NC(=O)CSc1nnc(SCc2ccc(Cl)cc2)s1	pPAFAH inh 27, PAFAH1B2 FP inh 43
COc1cc(OC)c2c(-c3ccccc3)cc(=O)oc2c1C(CCN1CCCC1)c1ccc2c(c1)OCO2 (configuration not stated)	Apaf-1 inh 49
Cc1noc(NS(=O)(=O)c2ccc(NC(=O)Nc3ccc(Cl)c(Cl)c3)cc2)c1C	pPAFAH inh 25.4
CCOc1ccc(/C=C/C2=Cc3c(sc(NC(=O)CSc4n[nH]c(N)n4)c3C#N)C(C)(C)C2)cc1	none
COc1cccc2sc(Nc3nc(-c4ccccn4)cs3)nc12	pPAFAH inh 28
Cc1ccc(N2CSC3=C(C#N)C(c4cccs4)CC(=O)N3C2)cc1 (configuration not stated)	pPAFAH inh 24.7
COc1cccc(CNC(=O)c2cccc(S(=O)(=O)N3CCN(C)CC3)c2)c1	none
